Data as given in ChEMBL document CHEMBL1145991 (J Med Chem, 2003).

How the values were obtained:
Settings in all cases: Aorta
[1] = In vitro vasorelaxing effect evoked on endothelium-denuded rat aortic rings in the presence of 1 uM glibenclamide; type: functional, tissue-based
How it was run: (§1)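 Glibenclamide 1 μM was added to endothelium-denuded male Wistar rat aortic rings before the 20 mM KCl contraction. Compound was then added cumulatively in 3-fold increasing concentrations, and relaxation was expressed relative to the KCl tone. Student t test against control, P < 0.05. Mean ± standard error, 5–10 experiments.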

[2] = In vitro maximal vasorelaxation of endothelium-denuded rat aortic rings, expressed as percentage contractile tension.; type: functional
How it was run: (§2)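 Thoracic aortic rings were taken from male normotensive Wistar rats (250–350 g) and equilibrated for 60 min. Rings relaxing ≥10% to ACh 10 μM after NE 1 μM precontraction were discarded. Rings were contracted with KCl 20 mM, then 3-fold increasing concentrations were added cumulatively. Efficacy is the maximal relaxation as % of KCl tone, or the response at the 0.1 mM limit concentration. Mean ± standard error of 5–10 experiments.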

[3] = In vitro maximal vasorelaxing effect evoked on endothelium-denuded rat aortic rings was expressed as percentage contractile tension in the presence of 60 mM KCl
[4] = In vitro maximal vasorelaxing effect evoked on endothelium-denuded rat aortic rings in the presence of 1 uM glibenclamide; type: functional; how it was run: as §1
Rattus norvegicus [5] = species: Rattus norvegicus; experiment: In vitro vasorelaxing effect evoked on endothelium-denuded rat aortic rings expressed as half reduction of the contractile tone; The compound was ineffective; type: functional, tissue-based
Rattus norvegicus [6] = species: Rattus norvegicus; experiment: In vitro maximal vasorelaxing effect evoked on endothelium-denuded rat aortic rings was expressed as percentage contractile tension; The compound was ineffective; type: functional, tissue-based; how it was run: as §2
[7] = In vitro vasorelaxing effect evoked on endothelium-denuded rat aortic rings in the presence of 1 uM glibenclamide
[8] = In vitro vasorelaxing effect evoked on endothelium-denuded rat aortic rings expressed as percentage efficacy (%) recorded in the presence of 1 uM glibenclamide
[9] = In vitro vasorelaxing effect evoked on endothelium-denuded rat aortic rings expressed as potency significantly different from respective control; type: functional, tissue-based

Row | Structure (SMILES) | IC50 [1] [nM] | Emax [2] [%] | Emax [3] [%] | Emax [4] [%] | other results
1 | CC1(C)CN(N2CCCC2=O)c2cc(Br)ccc2S1 | 2400 | 100 | 30 | 99 | –
2 | CC1(C)CN(NC(=O)c2cccc(F)c2)c2cc([N+](=O)[O-])ccc2S1 | 302 | 91 | 15 | 93 | –
3 | CC1(C)CN(N2CCCCC2=O)c2cc(Br)ccc2S1 | – | 100 | – | – | –
4 | CC1(C)CN(C2=CCCC2=O)c2cc([N+](=O)[O-])ccc2S1 | 417 | 98 | 26 | 90 | –
5 | CC1(C)CN(N2CCCC2=O)c2cc(C#N)ccc2S1 | – | 98 | – | – | –
6 | CC1(C)CN(NC(=O)c2cccc(F)c2)c2cc(Br)ccc2S1 | – | 95 | – | 58 | –
7 | CC(=O)NN1CC(C)(C)Sc2ccc([N+](=O)[O-])cc21 | 93.3 | 92 | 24 | 95 | –
8 | CC1(C)CN(N2CCCC2=O)c2cc(Br)ccc2S1(=O)=O | – | 100 | – | – | –
9 | CC(=O)N1CC(C)(C)Sc2ccc([N+](=O)[O-])cc21 | – | – | – | – | NE (Rattus norvegicus [5]): Ineffective; NE (Rattus norvegicus [6]): Ineffective
10 | CC1(C)CN(C2=CCCC2=O)c2cc(C(F)(F)F)ccc2S1 | 437 | 99 | 35 | 87 | –
11 | CC1(C)CN(N2CCCC2=O)c2cc(Br)ccc2[S+]1[O-] (stereo not drawn) | – | 96 | – | – | –
12 | CC1(C)CN(C2=CCCC2=O)c2cc(Br)ccc2S1 | – | 99 | 28 | 92 | IC50 [7]: 525 nM
13 | CC(=O)N1CC(C)(C)Sc2ccc(Br)cc21 | – | 100 | – | – | –
14 | C=CCN1CC(C)(C)Sc2ccc(C(F)(F)F)cc21 | – | 97 | – | – | –
15 | CC1(C)Sc2ccc(C(F)(F)F)cc2NC1=O | – | – | – | – | Emax [8]: 81%; IC50 [9]: 28.2 µM
16 | CC(=O)NN1CC(C)(C)Sc2ccc(Br)cc21 | – | 100 | – | – | –
17 | CC1(C)CN(N2CCCC2=O)c2cc([N+](=O)[O-])ccc2S1 | – | 91 | – | – | –
18 | CC1(C)CN(C2=CCCC2=O)c2cc(C#N)ccc2S1 | 69.2 | 95 | 18 | 100 | –
19 | CC1(C)Oc2ccc(C#N)cc2[C@@H](N2CCCC2=O)[C@@H]1O [LEVCROMAKALIM] | – | 100 | – | – | –
